The record followed here is ChEMBL document CHEMBL1268887, “2-Hexadecynoic acid inhibits plasmodial FAS-II enzymes and arrests erythrocytic and liver stage Plasmodium infections” (Bioorg Med Chem, 2010).

Values after ≈ are worked out from the molar mass of the structure shown.

The test system of test [1] is Leishmania donovani. Kind of test: Leishmanicidal activity against axenic amastigotes of Leishmania donovani MHOM/ET/67/L82 after 72 hrs. It is filed as functional, organism-based. To be noted: MHOM/ET/67/L82, 72 h.
For test [2], the system named is Plasmodium yoelii. Nature of the test: Antimalarial activity against liver stages of Plasmodium yoelii expressing GFP infected in human HepG2:CD81 cells after 43 hrs by flow cytometry. It is filed as functional, organism-based. In short, it runs like this: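 HepG2:CD81 cells seeded on attachment matrix in DMEM/F12 with FBS, infected next day with 50,000 PyGFP sporozoites dissected from mosquitoes 14 days post blood meal. Compound added 2 h later from 10 mM DMSO stocks, tested at 10 to 100 μM, medium changed at 24 h, grown a further 43 h at 37 °C. GFP-positive cells counted by flow cytometry with 7-AAD; atovaquone as positive control.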

In test [3] the test system is Plasmodium yoelii. Nature of the test: Antimalarial activity against liver stages of Plasmodium yoelii expressing GFP infected in human HepG2:CD81 cells after 43 hrs by immunofluorescence analysis. It is filed as functional, organism-based. In short, it runs like this: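 P. yoelii sporozoite-infected subconfluent HepG2:CD81 cells were kept at 37 °C in 5% CO2 and exposed to compound at up to 25 μg/ml in complete medium. After 43 h they were formalin-fixed and stained with anti-Plasmodium HSP70 mouse mAb plus rabbit anti-UIS4 or anti-FabI. About 20–25 parasites per treatment were sized at 20X against DMSO controls. The normalized reduction was used for IC50 estimation.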

For test [4], the system named is Plasmodium falciparum. Kind of test: Selectivity ratio of IC50 for Plasmodium falciparum FabG to IC50 for Plasmodium falciparum FabZ.
Test [5] deals with L6. Nature of the test: Cytotoxicity against rat L6 cells after 72 hrs by microplate fluorometric analysis. It is filed as cell-based. As to conditions: L6, 72 h.
Test [6] deals with T1, Fatty acid synthase (Plasmodium falciparum, UniProt Q965D7).
T1 sequence (Q965D7 whole entry): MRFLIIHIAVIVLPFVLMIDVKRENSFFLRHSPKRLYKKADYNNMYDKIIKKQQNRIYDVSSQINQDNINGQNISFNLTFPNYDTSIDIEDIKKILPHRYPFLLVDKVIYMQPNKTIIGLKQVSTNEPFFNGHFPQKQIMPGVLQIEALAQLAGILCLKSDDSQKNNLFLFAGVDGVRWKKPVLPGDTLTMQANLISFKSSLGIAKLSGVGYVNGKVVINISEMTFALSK
Nature of the test: Inhibition of Plasmodium falciparum FabZ by spectrophotometric analysis. The essentials: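 Recombinant PfFabZ (0.5 μg) with 25 μM crotonoyl-CoA in 20 mM HEPES pH 7.4, 150 mM NaCl; DMSO at most 1% final. Read at 263 nm for 2 min, with epigallocatechin gallate as reference. IC50 came from plotted dose-response curves.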

Test [7] deals with Plasmodium falciparum. Nature of the test: Selectivity ratio of IC50 for Plasmodium falciparum FabG to IC50 for Plasmodium falciparum FabI.
Test [8] concerns the target T2, 3-oxoacyl-acyl-carrier protein reductase (Plasmodium falciparum, UniProt Q965D6).
T2 sequence (Q965D6 whole entry): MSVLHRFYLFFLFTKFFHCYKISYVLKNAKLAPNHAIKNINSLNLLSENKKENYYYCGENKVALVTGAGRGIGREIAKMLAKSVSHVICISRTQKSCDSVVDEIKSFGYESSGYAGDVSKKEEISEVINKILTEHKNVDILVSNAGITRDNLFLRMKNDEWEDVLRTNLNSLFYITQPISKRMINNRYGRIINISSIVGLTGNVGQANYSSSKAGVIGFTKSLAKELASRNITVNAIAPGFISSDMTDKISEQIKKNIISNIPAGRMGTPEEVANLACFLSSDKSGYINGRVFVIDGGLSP
Kind of test: Inhibition of Plasmodium falciparum FabG by spectrophotometric analysis. The essentials: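 Recombinant PfFabG assayed in 20 mM HEPES pH 7.4, 150 mM NaCl, with NADPH cofactor and acetoacetyl-CoA substrate; DMSO at most 1% final. IC50 came from plotted dose-response curves.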

Test [9] has as its target T3, Enoyl-acyl-carrier protein reductase (Plasmodium falciparum, UniProt Q965D5).
T3 sequence (Q965D5 whole entry): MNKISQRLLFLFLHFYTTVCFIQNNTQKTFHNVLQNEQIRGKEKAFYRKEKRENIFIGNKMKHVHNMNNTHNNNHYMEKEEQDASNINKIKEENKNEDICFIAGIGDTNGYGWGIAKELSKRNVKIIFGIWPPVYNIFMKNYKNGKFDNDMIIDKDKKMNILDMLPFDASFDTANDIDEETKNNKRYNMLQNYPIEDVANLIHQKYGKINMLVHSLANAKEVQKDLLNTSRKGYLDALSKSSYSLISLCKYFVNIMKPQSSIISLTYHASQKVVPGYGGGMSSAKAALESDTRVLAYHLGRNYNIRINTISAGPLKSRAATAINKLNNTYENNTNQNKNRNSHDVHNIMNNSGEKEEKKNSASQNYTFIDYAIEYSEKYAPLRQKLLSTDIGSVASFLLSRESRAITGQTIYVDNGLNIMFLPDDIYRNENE
Kind of test: Inhibition of Plasmodium falciparum FabI by spectrophotometric analysis.

Test [10] deals with Trypanosoma cruzi. Nature of the test: Trypanocidal activity against intracellular amastigotes of Trypanosoma cruzi Tulahuen C2C4 expressing LacZ gene infected in rat L6 cells after 96 hrs. To be noted: Tulahuen C2C4, L6, 96 h. It is filed as functional, organism-based.
Test [11] deals with Plasmodium falciparum. Kind of test: Antimalarial activity against erythrocytic stages of chloroquine and pyrimethamine-resistant Plasmodium falciparum K1 assessed as [3H]hypoxanthine incorporation after 48 hrs by liquid scintillation counting. It is filed as functional, organism-based. In short, it runs like this:
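K1 parasites in RPMI 1640 with 5% Albumax, no hypoxanthine, given serial dilutions; 48 h at 37 °C under reduced oxygen, then 0.5 μCi [3H]-hypoxanthine added for a further 24 h. Harvested on glass-fibre filters and counted. Counts per well expressed as percentage of untreated controls; IC50 read from plotted dose-response curves. Chloroquine as standard.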

The test system of test [12] is Trypanosoma brucei rhodesiense. Kind of test: Trypanocidal activity against bloodstream form of Trypanosoma brucei rhodesiense STIB 900 after 72 hrs. It is filed as functional, organism-based. As to conditions: STIB 900, 72 h.

Consider `CCCCCCCCCCCCCCCCOP(=O)([O-])OCC[N+](C)(C)C` [MILTEFOSINE], for which 0.26 µg/mL (≈ 0.638 µM) corresponded to half-maximal inhibition in test [1] (IC50).

For `O=C1C(O)=C([C@H]2CC[C@H](c3ccc(Cl)cc3)CC2)C(=O)c2ccccc21` [ATOVAQUONE], the IC50 (usually the point on the concentration scale where inhibition reaches its midpoint) in [2] came to 0.0025 µg/mL (≈ 0.00681 µM); in [3], 0.00037 µg/mL (≈ 0.00101 µM).

As to `CCCCCCCCCC#CCCCCC(=O)O`, the Ratio IC50 in [4] is 50; in test [7] it was 10. Also, the IC50 in test [1] is 9.8 µg/mL (≈ 38.8 µM); in [5], 30.3 µg/mL (≈ 120 µM); in test [2] it was greater than 25 µg/mL; in [6], 47.5 µM; in [8] it was greater than 396 µM; in [9] it was 14.3 µM. Besides, the IC50 was greater than 30 µg/mL in test [10], greater than 25 µg/mL in test [3], 22.5 µg/mL (≈ 89.1 µM) in [11] and 31.7 µg/mL (≈ 126 µM) in test [12].

In test [5], `COc1cc([C@@H]2c3cc4c(cc3[C@H](O)[C@H]3COC(=O)[C@H]23)OCO4)cc(OC)c1OC` [PODOFILOX] gave an IC50 of 0.004 µg/mL (≈ 0.00965 µM).

Regarding `O=C(O[C@@H]1Cc2c(O)cc(O)cc2O[C@@H]1c1cc(O)c(O)c(O)c1)c1cc(O)c(O)c(O)c1` [EPIGALOCATECHIN GALLATE], the IC50 in [6] was 0.0654 µM.

Turning to `O=C(Cn1ccnc1[N+](=O)[O-])NCc1ccccc1` [BENZNIDAZOLE], 0.489 µg/mL (≈ 1.88 µM) corresponded to half-maximal inhibition in [10] (IC50).

For the compound `CCCCCCCCCCC#CCCCC(=O)O`, the Ratio IC50 stood at 50 in test [4] and 10 in test [7]. Also, the IC50 in test [1] was 13.4 µg/mL (≈ 53.1 µM); in test [5], greater than 90 µg/mL; in test [2], greater than 25 µg/mL; in test [6], 55.5 µM; in test [8], greater than 396 µM; in test [9], 12.3 µM. Also, the IC50 in test [10] was greater than 30 µg/mL; in [3] it was greater than 25 µg/mL; in [11], 6.6 µg/mL (≈ 26.1 µM); in test [12], 25.5 µg/mL (≈ 101 µM).

For `CCCCCCCCCCCCCCCC(=O)O` [PALMITIC ACID], the IC50 in [1] is 14.5 µg/mL (≈ 56.5 µM); in [5], 52.7 µg/mL (≈ 206 µM); in test [2] it was greater than 25 µg/mL; in [6], greater than 390 µM; in test [8] it was greater than 390 µM; in test [9], greater than 390 µM. For the same compound, the IC50 in test [10] is greater than 30 µg/mL; in test [3], greater than 25 µg/mL; in [11], 3.8 µg/mL (≈ 14.8 µM); in test [12] it was 30.4 µg/mL (≈ 119 µM).

In the case of `CCCCCCC#CCCCCCCCC(=O)O`, the values for the Ratio IC50 in test [4] and in test [7] were 50 and 10, respectively. The IC50 was 4.1 µg/mL (≈ 16.2 µM) in [1]; 80.8 µg/mL (≈ 320 µM) in test [5]; greater than 25 µg/mL in [2]; 49.5 µM in [6]; greater than 396 µM in [8]; 11.1 µM in test [9]. Further, the IC50 was greater than 30 µg/mL in [10], greater than 25 µg/mL in test [3] and 3.7 µg/mL (≈ 14.7 µM) in test [12].
